Test results from ChEMBL document CHEMBL3046406, “Herbicidal potential of ophiobolins produced by Drechslera gigantea” (2006).
Active and inactive are the calls of the source. The calls are words filed in the database; no cut-off is given here.

test system: Echinochloa crus-galli; experiment: Herbicidal activity against Echinochloa crus-galli (barnyard grass) assessed as diameter of leaf necrosis at 250 ug/ml measured after 2 days post compound treatment by leaf puncture assay; assay type: functional
Procedure, shortened: (§1)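 Detached leaf segments (about 5 cm) from young greenhouse-grown plants, each with a superficial puncture lesion (0.5 mm) made by glass capillary. Compound dissolved in DMSO, diluted with distilled water (final DMSO 2%), 8 µL droplet applied. Segments held on moist filter paper at 25 °C under continuous fluorescent light (10000 lux). DMSO droplets as control. Necrosis scored visually on a 0–3 scale at day 2.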

Row | Compound | Activity
1 | CC(C)=C[C@H]1C[C@H](C)[C@]2(CC[C@]3(C)C[C@@H]4C(C)=CC(=O)[C@H]4/C(CO)=C\C[C@H]32)O1 | inactive

test system: Chenopodium album; experiment: Herbicidal activity against Chenopodium album assessed as diameter of leaf necrosis at 250 ug/ml measured after 2 days post compound treatment by leaf puncture assay; assay type: functional; procedure, shortened: as §1

Row | Compound | Activity
2 | CC(C)=C[C@H]1C[C@H](C)[C@]2(CC[C@]3(C)C[C@@H]4C(C)=CC(=O)[C@H]4/C(CO)=C\C[C@H]32)O1 | inactive

test system: Convolvulus arvensis; experiment: Herbicidal activity against Convolvulus arvensis assessed as diameter of leaf necrosis at 100 ug/ml measured after 2 days post compound treatment by leaf puncture assay; assay type: functional; procedure, shortened: as §1

Row | Compound | Activity
3 | CC(C)=C[C@H]1C[C@H](C)[C@]2(CC[C@]3(C)C[C@@H]4C(C)=CC(=O)[C@H]4/C(CO)=C\C[C@H]32)O1 | inactive

test system: Sonchus oleraceus; experiment: Herbicidal activity against Sonchus oleraceus assessed as diameter of leaf necrosis at 250 ug/ml measured after 2 days post-compound treatment by leaf puncture assay; assay type: functional; procedure, shortened: as §1

Row | Compound | Activity
4 | CC(C)=C[C@H]1C[C@H](C)[C@]2(CC[C@]3(C)C[C@@H]4C(C)=CC(=O)[C@H]4/C(CO)=C\C[C@H]32)O1 | inactive

test system: Phalaris canariensis; experiment: Herbicidal activity against Phalaris canariensis assessed as diameter of leaf necrosis at 250 ug/ml measured after 2 days post compound treatment by leaf puncture assay; assay type: functional; procedure, shortened: as §1

Row | Compound | Activity
5 | CC(C)=C[C@H]1C[C@H](C)[C@]2(CC[C@]3(C)C[C@@H]4C(C)=CC(=O)[C@H]4/C(CO)=C\C[C@H]32)O1 | inactive

test system: Convolvulus arvensis; experiment: Herbicidal activity against Convolvulus arvensis assessed as diameter of leaf necrosis at 50 ug/ml measured after 2 days post compound treatment by leaf puncture assay; assay type: functional; procedure, shortened: as §1

Row | Compound | Activity
6 | CC(C)=C[C@H]1C[C@H](C)[C@]2(CC[C@]3(C)C[C@@H]4C(C)=CC(=O)[C@H]4/C(CO)=C\C[C@H]32)O1 | inactive

test system: Oloptum miliaceum; experiment: Herbicidal activity against Piptatherum miliaceum assessed as diameter of leaf necrosis at 250 ug/ml measured after 2 days post compound treatment by leaf puncture assay; assay type: functional; procedure, shortened: as §1

Row | Compound | Activity
7 | CC(C)=C[C@H]1C[C@H](C)[C@]2(CC[C@]3(C)C[C@@H]4C(C)=CC(=O)[C@H]4/C(CO)=C\C[C@H]32)O1 | inactive

test system: Chenopodium album; experiment: Herbicidal activity against Chenopodium album assessed as diameter of leaf necrosis at 100 ug/ml measured after 2 days post compound treatment by leaf puncture assay; assay type: functional; procedure, shortened: as §1

Row | Compound | Activity
8 | CC(C)=C[C@H]1C[C@H](C)[C@]2(CC[C@]3(C)C[C@@H]4C(C)=CC(=O)[C@H]4/C(CO)=C\C[C@H]32)O1 | inactive

test system: Amaranthus retroflexus; experiment: Herbicidal activity against Amaranthus retroflexus assessed as diameter of leaf necrosis at 250 ug/ml measured after 2 days post compound treatment by leaf puncture assay; assay type: functional; procedure, shortened: as §1

Row | Compound | Activity
9 | CC(C)=C[C@H]1C[C@H](C)[C@]2(CC[C@]3(C)C[C@@H]4C(C)=CC(=O)[C@H]4/C(CO)=C\C[C@H]32)O1 | inactive

test system: Sonchus oleraceus; experiment: Herbicidal activity against Sonchus oleraceus assessed as diameter of leaf necrosis at 100 ug/ml measured after 2 days post-compound treatment by leaf puncture assay; assay type: functional; procedure, shortened: as §1

Row | Compound | Activity
10 | CC(C)=C[C@H]1C[C@H](C)[C@]2(CC[C@]3(C)C[C@@H]4C(C)=CC(=O)[C@H]4/C(CO)=C\C[C@H]32)O1 | inactive

test system: Echinochloa crus-galli; experiment: Herbicidal activity against Echinochloa crus-galli (barnyard grass) assessed as diameter of leaf necrosis at 50 ug/ml measured after 2 days post compound treatment by leaf puncture assay; assay type: functional; procedure, shortened: as §1

Row | Compound | Activity
11 | CC(C)=C[C@H]1C[C@H](C)[C@]2(CC[C@]3(C)C[C@@H]4C(C)=CC(=O)[C@H]4/C(CO)=C\C[C@H]32)O1 | inactive

test system: Cynodon dactylon; experiment: Herbicidal activity against Cynodon dactylon assessed as diameter of leaf necrosis at 250 ug/ml measured after 2 days post compound treatment by leaf puncture assay; assay type: functional; procedure, shortened: as §1

Row | Compound | Activity
12 | CC(C)=C[C@H]1C[C@H](C)[C@]2(CC[C@]3(C)C[C@@H]4C(C)=CC(=O)[C@H]4/C(CO)=C\C[C@H]32)O1 | inactive

test system: Diplotaxis erucoides; experiment: Herbicidal activity against Diplotaxis erucoides assessed as diameter of leaf necrosis at 50 ug/ml measured after 2 days post compound treatment by leaf puncture assay; assay type: functional; procedure, shortened: as §1

Row | Compound | Activity
13 | CC(C)=C[C@H]1C[C@H](C)[C@]2(CC[C@]3(C)C[C@@H]4C(C)=CC(=O)[C@H]4/C(CO)=C\C[C@H]32)O1 | inactive

test system: Setaria viridis; experiment: Herbicidal activity against Setaria viridis assessed as diameter of leaf necrosis at 100 ug/ml measured after 2 days post compound treatment by leaf puncture assay; assay type: functional; procedure, shortened: as §1

Row | Compound | Activity
14 | CC(C)=C[C@H]1C[C@H](C)[C@]2(CC[C@]3(C)C[C@@H]4C(C)=CC(=O)[C@H]4/C(CO)=C\C[C@H]32)O1 | inactive

test system: Bromus sterilis; experiment: Herbicidal activity against Bromus sterilis assessed as diameter of leaf necrosis at 250 ug/ml measured after 2 days post compound treatment by leaf puncture assay; assay type: functional; procedure, shortened: as §1

Row | Compound | Activity
15 | CC(C)=C[C@H]1C[C@H](C)[C@]2(CC[C@]3(C)C[C@@H]4C(C)=CC(=O)[C@H]4/C(CO)=C\C[C@H]32)O1 | inactive

test system: Phalaris canariensis; experiment: Herbicidal activity against Phalaris canariensis assessed as diameter of leaf necrosis at 50 ug/ml measured after 2 days post compound treatment by leaf puncture assay; assay type: functional; procedure, shortened: as §1

Row | Compound | Activity
16 | CC(C)=C[C@H]1C[C@H](C)[C@]2(CC[C@]3(C)C[C@@H]4C(C)=CC(=O)[C@H]4/C(CO)=C\C[C@H]32)O1 | inactive

test system: Cynodon dactylon; experiment: Herbicidal activity against Cynodon dactylon assessed as diameter of leaf necrosis at 100 ug/ml measured after 2 days post compound treatment by leaf puncture assay; assay type: functional; procedure, shortened: as §1

Row | Compound | Activity
17 | CC(C)=C[C@H]1C[C@H](C)[C@]2(CC[C@]3(C)C[C@@H]4C(C)=CC(=O)[C@H]4/C(CO)=C\C[C@H]32)O1 | inactive

test system: Digitaria sanguinalis; experiment: Herbicidal activity against Digitaria sanguinalis (hairy crabgrass) assessed as diameter of leaf necrosis at 100 ug/ml measured after 2 days post compound treatment by leaf puncture assay; assay type: functional; procedure, shortened: as §1

Row | Compound | Activity
18 | CC(C)=C[C@H]1C[C@H](C)[C@]2(CC[C@]3(C)C[C@@H]4C(C)=CC(=O)[C@H]4/C(CO)=C\C[C@H]32)O1 | inactive

test system: Amaranthus retroflexus; experiment: Herbicidal activity against Amaranthus retroflexus assessed as diameter of leaf necrosis at 100 ug/ml measured after 2 days post compound treatment by leaf puncture assay; assay type: functional; procedure, shortened: as §1

Row | Compound | Activity
19 | CC(C)=C[C@H]1C[C@H](C)[C@]2(CC[C@]3(C)C[C@@H]4C(C)=CC(=O)[C@H]4/C(CO)=C\C[C@H]32)O1 | inactive
